Results as given in ChEMBL document CHEMBL1155843, “Selective alkylation of beta(II)-tubulin and thioredoxin-1 by structurally related subsets of aryl chloroethylureas leading to either anti-microtubules or redox modulating agents” (2008).
The source made the active and inactive calls. The calls are words filed in the database; no cut-off is given here.

Experiments:
MCF7 [1] = assay: Antiproliferative activity against human MCF7 cells after 48 hrs by sulforhodamine B method; type: functional; conditions: MCF7, 48 h
In short: (§1)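 Seeding per well: 5 × 10³ HT-29 cells, or 3.5 × 10³ M21 or MCF-7 cells. Drugs were dissolved fresh in DMSO and serially diluted in medium (final range 100 to 0.3), with DMSO held at 0.12%. Cells were exposed for 48 h, fixed with cold TCA (10% final, 1 h, 4 °C) and stained with 0.1% SRB for 15 min. Dye was solubilized in 10 mM Tris and read at A585. Day-0 OD was subtracted, inhibition was calculated against DMSO cells, and n ≥ 3.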

M21 [2] = assay: Antiproliferative activity against human M21 cells after 48 hrs by sulforhodamine B method; type: functional; conditions: for GI50: M21, 48 h; in short: as §1
HT-29 = assay: Antiproliferative activity against human HT29 cells after 48 hrs by sulforhodamine B method; type: functional; conditions: HT-29, 48 h; in short: as §1
MCF7 [3] = assay: Cell cycle arrest in human MCF7 cells assessed as accumulation at G0/G1 phase at 2 times GI50 after 24 hrs by flow cytometry; type: functional
In short: (§2)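 Cells were trypsinized, PBS-washed, fixed in ice-cold ethanol, and stained with propidium iodide plus RNase for 30 min at room temperature. G0/G1, S and G2/M fractions were measured by flow cytometry.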

MCF7 [4] = assay: Cell cycle arrest in human MCF7 cells assessed as accumulation at S phase at 2 times GI50 after 24 hrs by flow cytometry; type: functional; in short: as §2
MCF7 [5] = assay: Cell cycle arrest in human MCF7 cells assessed as accumulation at G2/M phase at 2 times GI50 after 24 hrs by flow cytometry; type: functional; in short: as §2
M21 [6] = assay: Induction of beta2-tubulin alkylation in human M21 cells at 2 times GI50 by Western blot analysis; type: cell-based
In short: (§3)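 Floating and adherent cells were pooled and lysed in boiled Laemmli buffer; protein was measured by Lowry. 20 µg per lane ran on 10% SDS-PAGE and was blotted with anti-βII-tubulin (1:500), HRP anti-mouse (1:2500) and ECL. Alkylation was scored as a faster-migrating βII-tubulin band.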

M21 [7] = assay: Inhibition of nuclear translocation of thioredoxin-1 from cytosol in human M21 cells at 2 times GI50 after 16 hrs by immunocytofluorescence; type: functional, cell-based
In short: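 Cells were fixed in 3.7% formaldehyde (20 min), permeabilized with 0.1% saponin and blocked with 3% BSA. Staining used anti-Trx-1 monoclonal (1:200, 2 h, 37 °C) and Alexa-488 anti-mouse IgG (1:1000, 1 h). Trx-1 cytosol/nucleus localization was read by confocal immunofluorescence.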

M21 [8] = assay: Induction of beta2-tubulin alkylation in human M21 cells at 2 times GI50 after 48 hrs by Western blot analysis; type: cell-based; in short: as §3
M21 [9] = assay: Induction of beta2-tubulin alkylation in human M21 cells at 50 nM by Western blot analysis; type: cell-based
In short: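 Same M21 Western blot workflow (pooled cells, Laemmli lysis, 20 µg on 10% SDS-PAGE, anti-βII-tubulin 1:500, ECL), except that vinblastine, colchicine and paclitaxel were applied at 50 nM for 16, 24 and 48 h at 37 °C. The alkylated form appeared as a lower-apparent-MW band.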

M21 [10] = assay: Inhibition of nuclear translocation of thioredoxin-1 from cytosol in human M21 cells at 50 nM after 16 hrs by immunocytofluorescence; type: functional, cell-based
In short: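 Reference agents colchicine or vinblastine were applied at 50 nM to M21 cells on fibronectin-coated coverslips. Cells were fixed in formaldehyde, permeabilized with saponin, and stained with anti-Trx-1 (1:200, 2 h, 37 °C) and Alexa-488 secondary. Nuclear versus cytosolic Trx-1 was assessed by confocal microscopy.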

SMILES	GI50 (MCF7 [1])	GI50 (M21 [2])	GI50 (HT-29)	Activity (MCF7 [3])	Activity (MCF7 [4])	Activity (MCF7 [5])	Activity (M21 [6])	Activity (M21 [7])	Activity (M21 [2])	Activity (M21 [8])	Activity (M21 [9])	Activity (M21 [10])
CC1CCC(Oc2cccc(NC(=O)NCCCl)c2)CC1 (configuration not stated)	33 µM	32 µM	19 µM	65%	20%	15%	inactive	Active				
O=C(NCCCl)Nc1ccc2c(c1)CCCCC2	12 µM	7.2 µM	3.2 µM	33%	24%	43%	inactive	inactive				
O=C(NCCCl)Nc1cccc(OC2CCCC2)c1							inactive					
O=C(NCCCl)Nc1cccc(C2CCCCC2)c1	20 µM	18 µM	11.7 µM	52%	32%	16%	inactive	Active				
c1cc(N2CCOCC2)ccc1NC1=NCCO1							inactive	inactive	inactive			
CCCCCCc1ccc(NC(=O)NCCCl)cc1	6.5 µM	3.8 µM	2.9 µM	16%	41%	43%		inactive		Active		
c1cc(C2CCCCC2)ccc1NC1=NCCO1		18 µM					inactive	Active				
CCC1(c2ccc(NC(=O)NCCCl)cc2)CCCCC1	17 µM	19 µM	9.1 µM	66%	17%	17%	inactive	Active				
O=C(CCl)NC(=O)Nc1cccc(C2CCCCC2)c1		2.4 µM					inactive	Active				
O=C(NCCCl)Nc1ccc2ccccc2c1				17%	38%	45%		inactive		Active		
O=C(NCCCl)Nc1cccc(OC2CCCCCC2)c1							inactive	Active				
O=C(NCCCl)Nc1cccc(OC2CCCCCCC2)c1	23 µM	30 µM	20 µM	61%	29%	10%	inactive	Active				
CC(C)(C)c1ccc(NC(=O)NCCCl)cc1								inactive		Active		
c1cc(NC2=NCCO2)cc(C2CCCCC2)c1		45 µM					inactive	Active				
O=C(NCCCl)Nc1cccc(OC2CCCCC2)c1							inactive					
CC[C@]1(O)C[C@@H]2CN(CCc3c([nH]c4ccccc34)[C@@](C(=O)OC)(c3cc4c(cc3OC)N(C)[C@H]3[C@@](O)(C(=O)OC)[C@H](OC(C)=O)[C@]5(CC)C=CCN6CC[C@]43[C@@H]65)C2)C1							inactive				inactive	inactive
O=C(NCCCl)Nc1ccc2c(c1)CCC2				31%	29%	40%				Active		
CC1CCC(Oc2ccc(NC(=O)NCCCl)cc2)CC1 (configuration not stated)	21 µM	23 µM	16 µM	63%	13%	25%	inactive	Active				
O=C(NCCCl)Nc1ccc(I)cc1										Active		
O=C(CCl)NC(=O)Nc1ccc(C2CCCCC2)cc1							inactive	Active				
O=C(NCCCl)Nc1ccc2c(c1)CCCC2	7.3 µM	3.7 µM	2 µM	10%	49%	41%		Active		Active		
